High-throughput results from PubChem BioAssay.
HUVEC inhibit – blocks proliferation of human endothelial cells; HUVEC proliferation, CellTiter-Glo luminescence, 72 h; active compounds read low; viability, % at 10 µM (by protocol); 86,000 compounds, 1.1% hits;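 active means viability at or below 30%; inactive means viability above 30%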;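 further: 100% = median luminescence of DMSO-only cell control wells on each plate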
HCT116 PTEN-null – PTEN-deleted cell growth suppression | HCT116 PTEN-null viability, CellTiter-Glo, 60 h; active compounds read low | viability, % at 10 µM | 140,000 compounds, 1.2% hits | AID 827;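 active means viability at or below a set limit, 4 SD under the median of all tested compounds, cut at about 3.7% in these data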;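 further: PTEN knockout HCT116 line with beta catenin targeted HCT116 as companion control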
HCT116 bCat-KO – beta-catenin-lacking colon tumor cell growth suppression; HCT116 beta-catenin knockout viability, CellTiter-Glo, 60 h; active compounds read low; 140,000 compounds, 1.5% hits; AID 818; viability, % at 10 µM;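 active means viability at or under a set limit, the compound median less 4 SD, cut at about 6% in these data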;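 further: 0% = Hyamine 1622 control at 20 µM and 100% = untreated cell control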
Fibroblast inh – blocks proliferation of human lung fibroblasts; viability, % at 10 µM; LL 47 human lung fibroblast viability, ATP luminescence; active compounds read low; 85,000 compounds, 1.1% hits;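 active means viability at or below 50% in the single dose screen; inactive means viability above 50%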;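 further: compound exposure lasted 72 h before the ATP readout; 100% = median luminescence of untreated cell-only wells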
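Times – overnight cell rest, 72 h compound treatment at 37 °C · Test system – human lung fibroblast line LL 47, low passage · Amount – 1,150 cells in each well · Controls – cell-only wells, no compound · Doses – 0.1% DMSO in all compound wells · Measured by – CellTiter-Glo luminescence · Buffer or medium – IMEM plus 15% FBS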
H69AR inhibit – blocks growth of human H69AR lung tumor cells; AID 598; H69AR lung tumor viability, ATP luminescence, 72 h; active compounds read low; 85,000 compounds, 6% hits; viability, % at 10 µM;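 active means viability at or below 40%; inactive means viability above 40%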;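 further: multidrug resistant small cell line overexpressing MRP-1 efflux transporter; 100% = mean luminescence of untreated control wells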
Numbers without * were called inactive; x = no result given. The entries come from a sample that favours hits as a whole.

SMILES	HUVEC inhibit	HCT116 PTEN-null	HCT116 bCat-KO	Fibroblast inh	H69AR inhibit
Cc1ccccc1NS(=O)(=O)c1ccc(F)cc1	82.8	113.0	103.9	93.5	98.3
NS(=O)(=O)c1ccc(N2N=C(c3ccccc3)CC2c2cccc(F)c2)cc1 (configuration not stated)	x	54.6	63.3	x	x
CC(C)CCn1c(SCC(N)=O)nc2c1c(=O)n(C)c(=O)n2C	100.1	93.2	92.1	93.0	39.1*
Cc1ccc(OC2=NS(=O)(=O)c3ccccc32)cc1	79.9	102.9	103.2	102.3	30.6*
Cc1nc2sc(C(c3ccc(Cl)cc3)N3CCN(c4ccccc4F)CC3)c(O)n2n1 (configuration not stated)	81.5	99.0	99.3	93.2	95.3
O=C(Nc1ccccc1)C(=O)Nc1ccccn1	x	80.3	85.0	x	x
COc1cc(C=NCC2OCCc3ccccc32)cc(OC)c1 (configuration not stated)	x	100.9	88.4	x	x
CC(C)(C)c1cc(NC(=O)CCSc2nnc3ccccn23)cc(C(C)(C)C)c1	46.2	49.5	38.2	46.2*	53.3
Cc1cc(N(C(=O)c2ccco2)C(C(=O)NC2CCCCC2)c2ccccc2)ccc1-n1cnnn1 (configuration not stated)	98.5	84.3	73.0	88.3	39.4*
CCN1CCc2c(sc(NC(=O)Nc3ccc(Cl)c(Cl)c3)c2C(N)=O)C1	x	3.8*	14.2	x	x
Cc1cccc(C(=O)N2CCN(c3ncnc4c3cnn4-c3ccccc3)CC2)c1	91.9	68.0	71.5	97.8	74.0
Cc1cccc(N2CCN(C(=O)c3ccoc3C)CC2)c1C	x	86.6	80.0	x	x
CC1Cc2ccccc2N1CC(=O)NCc1ccc2c(c1)OCO2 (configuration not stated)	x	89.8	84.9	x	x
CN1CCN(C2=C(Cl)C(=O)N(Cc3ccccc3)C2=O)CC1	89.2	76.3	75.9	90.8	39.1*
Cc1ccc2nc(/C(C#N)=C\c3ccc(Oc4ccc(C(F)(F)F)cc4[N+](=O)[O-])cc3)[nH]c2c1	x	28.3	39.0	x	x
COc1ccc(/C=C/C(=O)Nc2ccc(OC)nc2)cc1	x	76.7	70.0	x	x
O=C(CCN1CCOCC1)c1ccc2c(c1)OCCO2	94.5	33.7	14.2	95.3	3.3*
O=C(Oc1cccc(NC(=O)c2ccco2)c1)c1cccc(S(=O)(=O)N2CCCCC2)c1	94.5	93.2	100.8	103.1	72.0
CCCCN(C)CC(O)Cn1cc(/C=C/C(=O)c2cccs2)c2ccccc21 (configuration not stated)	x	1.6*	1.6*	x	x
Cc1nc2ccccc2n1-c1nc(-c2ccco2)cc(C(F)(F)F)n1	x	2.7*	3.1*	x	x
CCCCCn1c(=S)[nH]c2ncccc2c1=O	94.8	92.9	85.4	95.7	94.6
COc1ccc(Br)cc1CNc1ccc(O)cc1	88.1	66.4	83.4	100.1	36.3*
COC(=O)c1sccc1NC(=S)N1CCN(c2cccc(C)c2C)CC1	x	65.5	69.1	x	x
Cn1c2ccccc2c(=O)c2c(=O)n(C3CCCCCC3)c(C3CCCCC3)nc21	x	2.5*	5.2*	x	x
CCn1c(SCC(=O)Nc2ccc(C(=O)OC)cc2)nc2cccnc21	106.8	91.7	96.4	102.9	82.8
SMILES	HUVEC inhibit	HCT116 PTEN-null	HCT116 bCat-KO	Fibroblast inh	H69AR inhibit
COc1ccc(C=Nc2cccc3c(=O)[nH][nH]c(=O)c23)c2ccccc12	69.6	89.8	94.1	98.9	31.7*
CCOC(=O)N1CCC(NS(=O)(=O)c2cc3c(cc2Cl)NC(=O)CO3)CC1	65.2	4.2	3.9*	60.2	24.9*
CCOc1ccc(-c2nc(CSc3nncs3)cs2)cc1OC	100.7	112.9	94.2	100.5	85.3
COc1ccc(/C=C(/NC(=O)c2ccccc2)c2nc3ccc(Cl)cc3[nH]2)cc1OC	x	55.4	58.6	x	x
O=C(OCC(=O)c1c[nH]c2ccccc12)c1cc2ccccc2cc1O	x	69.6	72.2	x	x
Nc1c(C(=O)NCC2CCCO2)c2nc3ccccc3nc2n1-c1ccccc1 (configuration not stated)	79.0	56.4	49.4	74.1	21.2*
CCOC(=O)CS(=O)(=O)c1ccccc1	100.6	113.6	106.4	93.8	103.3
Cc1ccc(O)c(N=NC2=C(O)CC(C)(C)CC2=O)c1	x	5.0	4.4*	x	x
CCOC(=O)C1CCC(CN(Cc2ccccc2)S(=O)(=O)c2ccc([N+](=O)[O-])cc2)CC1 (configuration not stated)	x	84.1	81.2	x	x
Cc1nc(Nc2ccc3c(c2)OCCO3)c2oc3ccccc3c2n1	65.3	63.1	55.1	96.2	79.8
Cc1c(C(=O)OC(C)C)nnn1-c1nonc1N	104.4	105.7	100.5	107.2	97.4
CSc1nc2sc3c(c2c2nncn12)CCC3	92.5	101.7	102.2	89.2	77.4
C=CCn1c(SCC(N)=O)nnc1-c1ccccc1O	95.0	102.9	100.3	99.1	93.8
Cc1nc([N+](=O)[O-])c(Br)n1CC(=O)c1ccc(Br)cc1	33.3	4.4	3.0*	25.2*	-0.4*
CC12CNCC(C)(CN(C(c3ccccc3)c3ccccc3)C1)C2	87.9	56.5	54.1	86.8	50.4
CCOc1ccc(C(=O)Nc2ccccc2N2CCCC2)cc1	95.9	68.9	72.7	91.8	35.5*
C=CCn1c(SCC(=O)Nc2cc(C)on2)nc2sc(C)c(C)c2c1=O	96.9	57.2	78.2	91.1	27.9*
CCOc1ccccc1C(=O)NC(C)c1ccc2c(c1)OCO2 (configuration not stated)	65.3	26.4	23.1	97.2	23.7*
COC(=O)CCS(=O)(=O)c1nc(-c2ccccc2)cc(C(F)(F)F)n1	55.5	84.0	87.8	27.5*	1.4*
Cc1cc(N2CCC(C)CC2)nc(-n2nc(C)cc2C)n1	120.8	48.5	36.7	93.2	1.7*
CC1=CC(C)(C)Nc2ccc(OC(=O)CN3C(=O)CCC3=O)cc21	x	1.5*	1.0*	x	x
COC(=O)c1ccc(Cl)c(NC(=O)CN(c2ccccc2)S(=O)(=O)c2ccc(OC)cc2)c1	x	74.2	77.0	x	x
CCSc1cc(N2CCCC2)nc(-c2ccccc2Cl)n1	x	94.8	82.5	x	x
CC(Oc1ccc(Cl)cc1Cl)c1nc(-c2ccc(NC(=O)c3cccnc3)cc2)no1 (configuration not stated)	72.0	10.9	14.8	87.3	6.3*
O=[N+]([O-])c1ccc(/C=N/Nc2nc(N3CCCC3)nc(N3CCCC3)n2)o1	6.8*	44.0	64.6	87.3	25.9*
O=C(NCCO)C(F)(F)C(F)(F)C(F)(F)OC(F)(C(=O)NCCO)C(F)(F)F (configuration not stated)	98.4	97.0	100.5	91.6	93.9
CCOC(=O)C1=C(Nc2ccccc2)CC(C)(O)C(C(=O)OCC)C1c1ccc(Cl)cc1 (configuration not stated)	x	55.8	66.1	x	x
CCn1cc(C(=O)NCc2ccccn2)c(=O)c2cc(F)c(N3CCN(C)CC3)cc21	100.3	91.5	85.5	101.7	72.3
